Results on 15 compounds are retold here after ChEMBL document CHEMBL1143096, “Synthesis and antitumor activity of benzils related to combretastatin A-4” (Bioorg Med Chem Lett, 2008).

Activity calls are given as the source filed them. The rule behind the calls is not given here.

A short description of experiment [1]: Inhibition of tubulin assembly.
Experiment [2] can be described thus: Inhibition of tubulin assembly at 13 uM.
Experiment [3] deals with HCT-116. As to the kind of experiment: Cytotoxicity against human HCT116 cells. It is filed as functional, cell-based. Summed up:
(§1)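 Growth inhibition assay; IC50 taken as the sample concentration producing 50% reduction in cell growth, each drug concentration tested in triplicate.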

A short description of experiment [4]: Inhibition of tubulin assembly at 130 uM.
A further experiment relates to MDA-MB-231. As to the kind of experiment: Cytotoxicity against human MDA-MB-231 cells. It is filed as functional, cell-based.
Experiment [5] concerns HCT-116. As to the kind of experiment: Cell cycle arrest in human HCT116 cells assessed as accumulation at G2/M phase at 10 nM after 24 hrs by flow cytometry. It is filed as functional. Summed up: (§2)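 Flow cytometry of cellular DNA content after 24 h exposure to 10, 20 or 50 nM; percentage of cells in G2/M phase reported, DMSO vehicle control; data representative of three independent experiments.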

The test system of experiment [6] is HUVEC. The experiment is described as follows: Cytotoxicity against HUVEC. It counts as cell-based. Conditions: Homo sapiens. In a few lines:
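HUVEC proliferation measured after 72 h incubation; IC50 derived for growth inhibition.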

Experiment [7] deals with HCT-116. The experiment is described as follows: Cell cycle arrest in human HCT116 cells assessed as accumulation at G2/M phase at 20 nM after 24 hrs by flow cytometry. It is filed as functional. In a few lines:
as §2
For orientation: A flow cytometer gives signals particle by particle.

The nature of experiment [8]: Cell cycle arrest in human H1299 cells assessed as accumulation at G2/M phase at 50 nM after 24 hrs by flow cytometry. It counts as functional, cell-based. Conditions: NCI-H1299. In a few lines: as §2
Experiment [9] is described as follows: Cytotoxicity against human H1299 cells. It is filed as functional, cell-based. Conditions: NCI-H1299. Summed up: as §1
For experiment [10], the system named is HCT-116. The experiment is described as follows: Cell cycle arrest in human HCT116 cells assessed as accumulation at G2/M phase at 50 nM after 24 hrs by flow cytometry. It is filed as functional. In a few lines: as §2
For the next experiment, the system named is K562. The experiment is described as follows: Cytotoxicity against human K562 cells. It is filed as functional, cell-based.
In experiment [11] the test system is HCT-116. As to the kind of experiment: Induction of apoptosis in human HCT116 cells after 24 hrs by caspase activation assay. It is filed as functional, cell-based. In a few lines:
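Cells treated with 10, 50 and 100 nM for 24 h; caspase 3 and 7 activities measured by standard caspase cleavage assay.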

A short description of experiment [12]: Cell cycle arrest in human H1299 cells assessed as accumulation at G2/M phase at 20 nM after 24 hrs by flow cytometry. It counts as functional, cell-based. The conditions noted are these: NCI-H1299. Summed up:
as §2

Experiment [13] can be described thus: Cell cycle arrest in human H1299 cells assessed as accumulation at G2/M phase at 10 nM after 24 hrs by flow cytometry. It is filed as functional, cell-based. Conditions: NCI-H1299. Summed up:
as §2

Experiment [14] concerns HUVEC. As to the kind of experiment: Disruption of integrity of newly formed blood vessels of HUVEC at 100 nM after 3 hrs by tube formation assay. It is filed as functional, cell-based. Conditions: Homo sapiens, Blood vessel. In a few lines: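 HUVEC seeded on Matrigel; 24 h later, compound (100 nM) or vehicle added to formed cords; images taken 3 h after addition to assess network integrity.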

For `COc1ccc(C(=O)C(=O)c2cc(OC)c(OC)c(OC)c2)cc1OC`, the IC50 was found to be 63000 nM in experiment [1] and 300 nM in the experiment on HCT-116 [3]. Besides, the inhibition in experiment [2] was 52%; in experiment [4], 85%.

Regarding `COc1ccc(C(=O)C(=O)c2cc(OC)c(OC)c(OC)c2)cc1O`, the IC50 in experiment [1] turned out to be 1500 nM; in the experiment with MDA-MB-231 it was 40 nM; in the experiment with HUVEC [6], 35 nM; in experiment [9], 30 nM; in the experiment on K562, 25 nM; in the experiment with HCT-116 [3], 35 nM. Besides, the Activity amounted to 11% with HCT-116 [5]; 18.5% in the experiment with HCT-116 [7]; 27.7% in experiment [8]; 22.8% in the experiment with HCT-116 [10]; 15% in experiment [12]; 11.4% in experiment [13]. Moreover, the figures for the inhibition in [2] and in [4] were 65% and 73%, respectively. Besides, the outcome in the experiment with HCT-116 [11] was Active.

For `COc1cc(C(=O)C(=O)c2ccccn2)cc(OC)c1OC`, the result in the experiment with HCT-116 [3] was inactive. For the same compound, the inhibition in experiment [4] was 23%.

For the compound `COc1cc(C(=O)C(=O)c2ccccc2)cc(OC)c1OC`, the values for the inhibition in experiment [2] and in experiment [4] were 34% and 79%, respectively. Besides, 3000 nM corresponded to half-maximal inhibition in the experiment on HCT-116 [3] (IC50).

For the compound `COc1ccc(C(=O)C(=O)c2cc(OC)c(OC)c(OC)c2)cc1N`, the IC50 in [1] is 5000 nM; with MDA-MB-231, 30 nM; in the experiment with HUVEC [6], 40 nM; in experiment [9], 50 nM; in the experiment with K562, 20 nM; in the experiment on HCT-116 [3], 38 nM. For the same compound, the Activity in the experiment with HCT-116 [5] is 13%; in the experiment with HCT-116 [7], 15.9%; in experiment [8], 16.5%; in the experiment with HCT-116 [10] it was 28%; in experiment [12] it was 12.2%; in experiment [13], 11.7%. Moreover, the inhibition in experiment [2] was 82%; in [4] it was 88%. Moreover, the outcome in the experiment with HUVEC [14] and in the experiment on HCT-116 [11] was Active.

For `COc1cc(C(=O)C(=O)c2ccc3ccccc3c2)cc(OC)c1OC`, the inhibition in [2] is 23%; in [4], 80%. This compound also gave an IC50 in the experiment with HCT-116 [3] of 3000 nM.

For the compound `COc1ccc(/C=C\c2cc(OC)c(OC)c(OC)c2)cc1O` [COMBRETASTATIN A4], the IC50 in the experiment with HUVEC [6] is 2.5 nM; in [9], 5 nM; in the experiment with HCT-116 [3], 1.8 nM. Also, the inhibition in experiment [2] was 77%; in [4] it was 88%.

For `COc1ccc(C(=O)C(=O)c2cc(OC)c(OC)c(OC)c2)cc1`, the IC50 is 21000 nM in [1] and 300 nM in the experiment on HCT-116 [3]. For the same compound, the inhibition is 58% in experiment [2] and 89% in experiment [4].

Consider `COc1cc(C(=O)C(=O)c2ccc(C#N)cc2)cc(OC)c1OC`, for which the result in the experiment on HCT-116 [3] was inactive. In addition, in experiment [4], the inhibition amounted to 28%.

As for `COc1ccc(C(=O)C(=O)c2cc(OC)c(OC)c(OC)c2)cc1OC(C)=O`, the IC50 in the experiment with MDA-MB-231 worked out at 40 nM; in experiment [9], 30 nM; in the experiment on K562 it was 25 nM; with HCT-116 [3], 40 nM. This compound also registered an inhibition in experiment [4] of 14%.

`COc1cc(C(=O)C(=O)c2ccccc2C#N)cc(OC)c1OC`: the figures for the inhibition in experiment [2] and in [4] were 12% and 0%, respectively. The outcome with HCT-116 [3] was inactive.

Take `COc1cc(C(=O)C(=O)c2cnc3ccccc3c2)cc(OC)c1OC`: the values for the inhibition in experiment [2] and in experiment [4] were 35% and 58%, respectively. Further, in the experiment on HCT-116 [3], the outcome was inactive.

On to `COc1cc(C(=O)C(=O)c2cccc(O)c2)cc(OC)c1OC`, for which the inhibition in experiment [2] stood at 42%; in [4], 69%. This compound also came in with an IC50 in the experiment with HCT-116 [3] of 2000 nM.

In the case of `COc1ccc(C(=O)C(=O)c2cc(OC)c(OC)c(OC)c2)cc1F`, the inhibition in experiment [2] was determined as 47%; in [4], 73%. Further, the IC50 in the experiment on HCT-116 [3] stood at 700 nM.

In the case of `COc1ccc(C(=O)C(=O)c2cc(OC)c(OC)c(OC)c2)cc1NC(C)=O`, the inhibition in [2] and in experiment [4] was 45% each time. In the experiment on HCT-116 [3], this compound yielded an IC50 of 350 nM.

The term IC50 denotes the concentration needed to halve the response being measured. Lower therefore signals greater potency. By inhibition is commonly meant the share of the control response that was lost under treatment.
